ARFGAP1 inh – inhibitors of rat ARFGAP1 GAP activity, primary screen, biochemical, fluorescence polarization, GDP tracer; ADP-ribosylation factor GTPase-activating protein 1 (Rattus norvegicus), Q62848; inhibition, % at 16.5 µM; Arfgap1-stimulated ARF1 GTP hydrolysis, GDP FP detection; 360,000 compounds, 0.26% hits;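 active = inhibition above a per-plate limit, mean inhibition of low control wells plus 3 SD, cut at about 25% in these data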
Target sequence (Q62848 1-136 limits assumed): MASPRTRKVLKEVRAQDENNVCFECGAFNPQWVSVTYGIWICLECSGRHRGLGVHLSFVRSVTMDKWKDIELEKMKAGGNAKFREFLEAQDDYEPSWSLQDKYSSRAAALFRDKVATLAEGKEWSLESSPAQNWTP
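system = rat Arfgap1 catalytic domain, aa 1-136 | technique = FP, GDP Alexa 633 tracer displaced from anti-GDP antibody, 620/688 nm | compound = one concentration, 16.5 µM, DMSO 1.26% | medium = HEPES-based buffer, pH 7.5 | timing = compound-enzyme preincubation 20 min, reaction 120 min, detection 60 min, 25 °C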
SMARCA2 activ – SMARCA2 (BRM) function activators, primary screen, cell-based, luminescence, high throughput; AID 652017, 2013; activation, % at 9.1 µM; 370,000 compounds, 1% hits; MG213 cells, MMTV-luciferase reporter, dexamethasone, overnight; in the data active = activation above about 7.8%
esBAF inh – Bmi1 luciferase reporter increase in mESCs, primary screen, esBAF inhibitor project, mouse ES cells, Bmi1 luciferase knock-in, single point | reporter increase, % at 12.5 µM | AID 602393, 2012 | 24 h; 100% = twice the neutral-well signal | 350,000 compounds, 2% hits; in the data active = activation above about 40%; inconclusive = no clear call, values can overlap the other calls;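 also: a rise in the Bmi1 reporter signal indicates esBAF inhibition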
ASAP1 GAP inh – inhibitors of human ASAP1 ArfGAP activity, primary screen, biochemical, fluorescence polarization; inhibition, % at 16.5 µM; ASAP1-stimulated ARF1 GTP hydrolysis, GDP FP detection; AID 624377, 2012; 360,000 compounds, 0.19% hits; Arf-GAP with SH3 domain, ANK repeat and PH domain-containing protein 1 (Homo sapiens), …; in the data active = inhibition above about 25%
Target sequence (Q9ULH1 325-724 limits assumed): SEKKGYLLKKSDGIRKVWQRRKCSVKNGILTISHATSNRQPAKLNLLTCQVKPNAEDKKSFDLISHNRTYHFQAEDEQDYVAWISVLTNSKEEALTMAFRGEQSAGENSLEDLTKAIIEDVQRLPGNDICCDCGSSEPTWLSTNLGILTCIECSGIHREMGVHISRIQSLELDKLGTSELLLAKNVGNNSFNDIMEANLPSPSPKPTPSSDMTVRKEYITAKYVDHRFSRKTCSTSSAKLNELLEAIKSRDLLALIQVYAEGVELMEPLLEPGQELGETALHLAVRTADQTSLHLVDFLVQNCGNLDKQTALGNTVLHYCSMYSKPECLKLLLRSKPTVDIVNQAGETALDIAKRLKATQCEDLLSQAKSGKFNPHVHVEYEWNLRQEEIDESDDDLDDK
esBAF Ring1 qPCR – Ring1 mRNA increase in mouse ESCs, confirmation, esBAF inhibitor project, cell-based, mouse ESC, RT-qPCR, cherry-pick; 550 tested, under 10 active; fold change at 33 µM; AID 743176, 2013; mouse ESC E14, Ring1 mRNA RT-qPCR fold change; shares compounds with esBAF inh;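 active = Ring1 gene expression raised more than 2-fold over untreated cells in both replicates at either tested dose; inconclusive = only one replicate above 2-fold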;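 also: Ring1 transcript normalised to actin housekeeping signal by TaqMan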
esBAF Fgf4 qPCR – Fgf4 mRNA decrease in mouse ESCs, confirmation, esBAF inhibitor project, cell-based, mouse ESC, RT-qPCR, cherry-pick. shares compounds with esBAF inh. mouse ESC E14, Fgf4 mRNA qPCR fold change; active compounds read low. Fgf4 expression fold change at 33 µM. 550 compounds, 4% hits;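 active = Fgf4 expression under 0.8 fold of control in both repeat measurements at one or both tested doses; inconclusive = under 0.8 fold in just a single repeat measurement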;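 also: Fgf4 transcript normalised to actin in duplex TaqMan qPCR; cells exposed to compound for 24 h before lysis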
Bmi1 derepress – esBAF inhibition via Bmi1 de-repression, confirmation, cell-based, RT-qPCR, mouse ESC, single point, cherry-pick; shares compounds with esBAF inh; mouse ESE14 ES cells, Bmi1 mRNA qPCR fold; active compounds read high; fold change at 33 µM; 550 tested, under 10 active;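 active = Bmi1 expression fold change above 6 at either tested concentration, seen in replicate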;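 also: higher fold means more Bmi1 de-repression and stronger esBAF inhibition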
A549 cytotox – A549 cell cytotoxicity, cytotoxicity control, plate reader, single point, cherry-pick; shares compounds with esBAF inh; 550 tested, under 10 active; cell viability change % (negative = cytotoxic), % at 25 µM, hits read low; call rule not given here
HepG2 tox SP – HepG2 cell cytotoxicity, cytotoxicity control, plate reader, single point, cherry-pick. shares compounds with esBAF inh. active compounds read low. AID 743189, 2013. 550 compounds, 4% hits. activity change, negative = inhibition, % at 25 µM; in the data active = activity change below about -50%
HEK293 cytotox SP – HEK293 cell cytotoxicity, cytotoxicity control, plate reader, single point, cherry-pick. activity change, negative = inhibition, % at 25 µM, hits read low. 550 compounds, 3% hits. AID 743190, 2013. shares compounds with esBAF inh; in the data active = activity change below about -38%, passing the limit was not always enough
Each line names hits and unclear results; the compound was inactive in the other large screens (follow-up assays come after a bar, where shown). Only some compounds are listed: those with a hit (about 2.6% of all), similar ones and a draw of the others.

C1=NN(c2ccccc2)C=NN1c1ccccc1	esBAF inh 69 | esBAF Ring1 qPCR inactive | esBAF Fgf4 qPCR inactive | Bmi1 derepress inactive | A549 cytotox inactive | HepG2 tox SP inactive | HEK293 cytotox SP -60
O=c1c(-c2ccc3c(c2)OCCO3)coc2cc(O)cc(O)c12	none
COc1ccccc1S(=O)(=O)N[C@H]1CC[C@H](CCNC(=O)C2CCCC2)O[C@H]1CO	none (no result: ARFGAP1 inh, SMARCA2 activ, ASAP1 GAP inh)
CC(C)NC(=O)Nc1ccc2c(c1)C(=O)N([C@H](C)CO)C[C@H](C)[C@H](CN(C)S(C)(=O)=O)O2	none (no result: ARFGAP1 inh, SMARCA2 activ, ASAP1 GAP inh)
CCC(=O)Nc1ccc2c(c1)C(=O)N(C)[C@@H]1CC[C@@H](CC(=O)NC3Cc4ccccc4C3)O[C@H]1CO2	none (no result: ARFGAP1 inh, SMARCA2 activ, ASAP1 GAP inh)
COc1ccc(S(=O)(=O)Nc2ccc3c(c2)CC(=O)N([C@@H](C)CO)C[C@H](C)[C@@H](CN(C)C(=O)NC(C)C)O3)cc1	none (no result: ARFGAP1 inh, SMARCA2 activ, ASAP1 GAP inh)
O=C(c1ccncc1)N(c1ccc(N2CCOCC2)cc1)C(c1ccccc1)c1nc2ccccc2[nH]1 (stereo not drawn)	esBAF inh 48 | esBAF Ring1 qPCR inactive | esBAF Fgf4 qPCR inactive | Bmi1 derepress inactive | A549 cytotox inactive | HepG2 tox SP inactive | HEK293 cytotox SP inactive
c1ccc(CCc2nc(-c3cccnc3)no2)cc1	esBAF inh 59 | esBAF Ring1 qPCR inactive | esBAF Fgf4 qPCR inactive | Bmi1 derepress inactive | A549 cytotox inactive | HepG2 tox SP inactive | HEK293 cytotox SP inactive
C[C@@H]1CN([C@@H](C)CO)S(=O)(=O)c2ccc(-c3cccc(C#N)c3)cc2O[C@@H]1CN(C)C(=O)Nc1cc(F)ccc1F	none (no result: ARFGAP1 inh, SMARCA2 activ, ASAP1 GAP inh)
O=C(Nc1cccc2ccccc12)c1cnccn1	esBAF inh 63 | esBAF Ring1 qPCR inactive | esBAF Fgf4 qPCR inactive | Bmi1 derepress inactive | A549 cytotox inactive | HepG2 tox SP inactive | HEK293 cytotox SP inactive
N/C(=N\OC(=O)c1cccnc1)c1ccc(Cl)cc1Cl	none (no result: esBAF inh)
Cc1ccc(S(=O)(=O)NCc2ccccc2)cc1C(=O)NC1CCC(C)CC1 (stereo not drawn)	esBAF inh 74 | esBAF Ring1 qPCR inactive | esBAF Fgf4 qPCR inactive | Bmi1 derepress inactive | A549 cytotox inactive | HepG2 tox SP inactive | HEK293 cytotox SP inactive
Cc1ccc(C(=O)NCC(=O)Nc2ccc3c(c2)CCC3)cc1	esBAF inh 72 | esBAF Ring1 qPCR inactive | esBAF Fgf4 qPCR inactive | Bmi1 derepress inactive | A549 cytotox inactive | HepG2 tox SP inactive | HEK293 cytotox SP inactive
O=C(CNC(=O)c1ccccc1F)Nc1ccc2c(c1)OCO2	esBAF inh 62 | esBAF Ring1 qPCR inactive | esBAF Fgf4 qPCR inactive | Bmi1 derepress inactive | A549 cytotox inactive | HepG2 tox SP inactive | HEK293 cytotox SP inactive
COc1ccc(S(=O)(=O)N(C)C[C@H]2OCCCC[C@@H](C)Oc3ccc(NS(=O)(=O)c4ccccc4)cc3C(=O)N([C@@H](C)CO)C[C@@H]2C)cc1	none (no result: ARFGAP1 inh, SMARCA2 activ, ASAP1 GAP inh)
Cc1ccccc1NC(=O)Nc1ccccc1C(=O)NCc1ccccc1	none
C[C@@H]1CCCCO[C@@H](CN(C)S(C)(=O)=O)[C@H](C)CN([C@H](C)CO)C(=O)c2cc(NC(=O)Nc3ccc(F)cc3)ccc2O1	none (no result: ARFGAP1 inh, SMARCA2 activ, ASAP1 GAP inh)
CN1C(=O)c2cc(NC(=O)C3CCCC3)ccc2OC[C@@H]2O[C@@H](CC(=O)O)CC[C@@H]21	none (no result: ARFGAP1 inh, SMARCA2 activ, ASAP1 GAP inh)
